What was measured:
ACHN [1] = assay: Growth inhibition of human ACHN cells after 7 days by celltiter-glo assay; assay type: functional; details: 168 h
SN12C [2] = assay: Growth inhibition of human SN12C cells after 7 days by celltiter-glo assay; assay type: functional; details: 168 h
MDA-MB-435 [3] = assay: Growth inhibition of human MDA-MB-435 cells after 7 days by celltiter-glo assay; assay type: functional; details: MDA-MB-435, 168 h
BT-549 = assay: Growth inhibition of human BT549 cells at 10 uM after 7 days by celltiter-glo assay; assay type: functional; details: BT-549, 168 h, read-out: GI
MDA-MB-231 = assay: Growth inhibition of human MDA-MB-231 cells at 10 uM after 7 days by celltiter-glo assay; assay type: functional; details: MDA-MB-231, 168 h, read-out: GI
HCC 2998 = assay: Growth inhibition of human HCC2998 cells at 10 uM after 7 days by celltiter-glo assay; assay type: functional; details: HCC 2998, 168 h, read-out: GI
UO-31 [4] = assay: Growth inhibition of human UO31 cells after 7 days by celltiter-glo assay; assay type: functional; details: UO-31, 168 h
SK-MEL-5 = assay: Growth inhibition of human SK-MEL-5 cells after 7 days by celltiter-glo assay; assay type: functional; details: SK-MEL-5, 168 h
LOX IMVI = assay: Growth inhibition of human LOXIMVI cells after 7 days by celltiter-glo assay; assay type: functional; details: 168 h
T47D [5] = assay: Growth inhibition of human T47D cells at 10 uM after 7 days by celltiter-glo assay; assay type: functional; details: 168 h, read-out: GI
HT-29 [6] = assay: Ratio of compound GI50 to chlorambucil GI50 for human HT-29 cells; assay type: functional
NCI-H460 = assay: Growth inhibition of human NCI-H460 cells at 10 uM after 7 days by celltiter-glo assay; assay type: functional; details: NCI-H460, 168 h, read-out: GI
U-251 [7] = assay: Growth inhibition of human U251 cells after 7 days by celltiter-glo assay; assay type: functional; details: U-251, 168 h
UO-31 [8] = assay: Growth inhibition of human UO31 cells at 10 uM after 7 days by celltiter-glo assay; assay type: functional; details: UO-31, 168 h, read-out: GI
NCI-H522 [9] = assay: Growth inhibition of human NCI-H522 cells at 10 uM after 7 days by celltiter-glo assay; assay type: functional; details: NCI-H522, 168 h, read-out: GI
HL-60(TB) = assay: Growth inhibition of human HL-60(TB) cells after 7 days by celltiter-glo assay; assay type: functional; details: HL-60, 168 h
NCI-H322M = assay: Growth inhibition of human NCI-H322M cells after 7 days by celltiter-glo assay; assay type: functional; details: 168 h
NCI-H226 = assay: Growth inhibition of human NCI-H226 cells at 10 uM after 7 days by celltiter-glo assay; assay type: functional; details: NCI-H226, 168 h, read-out: GI
MDA-MB-468 = assay: Growth inhibition of human MDA-MB-468 cells after 7 days by celltiter-glo assay; assay type: functional; details: MDA-MB-468, 168 h
MDA-MB-435 [10] = assay: Growth inhibition of human MDA-MB-435 cells at 10 uM after 7 days by celltiter-glo assay; assay type: functional; details: MDA-MB-435, 168 h, read-out: GI
786-0 = assay: Growth inhibition of human 786-0 cells at 10 uM after 7 days by celltiter-glo assay; assay type: functional; details: 786-0, 168 h, read-out: GI
CCRF-CEM [11] = assay: Growth inhibition of human CCRF-CEM cells after 7 days by celltiter-glo assay; assay type: functional; details: 168 h
SK-MEL-2 [12] = assay: Growth inhibition of human SK-MEL-2 cells at 10 uM after 7 days by celltiter-glo assay; assay type: functional; details: SK-MEL-2, 168 h, read-out: GI
HT-29 [13] = assay: Growth inhibition of human HT-29 cells after 7 days by celltiter-glo assay; assay type: functional; details: HT-29, 168 h
T47D [14] = assay: Growth inhibition of human T47D cells after 7 days by celltiter-glo assay; assay type: functional; details: 168 h
CCRF-CEM [15] = assay: Growth inhibition of human CCRF-CEM cells at 10 uM after 7 days by celltiter-glo assay; assay type: functional; details: 168 h, read-out: GI
[16] = Growth inhibition of human […] cells at 10 uM after 7 days by celltiter-glo assay; assay type: functional; details: 168 h, read-out: GI
HCT-116 = assay: Growth inhibition of human HCT116 cells at 10 uM after 7 days by celltiter-glo assay; assay type: functional; details: HCT-116, 168 h, read-out: GI
NCI-H522 [17] = assay: Growth inhibition of human NCI-H522 cells after 7 days by celltiter-glo assay; assay type: functional; details: NCI-H522, 168 h
COLO 205 [18] = assay: Growth inhibition of human COLO205 cells after 7 days by celltiter-glo assay; assay type: functional; details: COLO 205, 168 h
SF-539 = assay: Growth inhibition of human SF539 cells at 10 uM after 7 days by celltiter-glo assay; assay type: functional; details: SF-539, 168 h, read-out: GI
DU-145 = assay: Growth inhibition of human DU145 cells after 7 days by celltiter-glo assay; assay type: functional; details: DU-145, 168 h
SNB-19 = assay: Growth inhibition of human SNB19 cells after 7 days by celltiter-glo assay; assay type: functional; details: SNB-19, 168 h
SF-295 = assay: Growth inhibition of human SF295 cells after 7 days by celltiter-glo assay; assay type: functional; details: SF-295, 168 h
COLO 205 [19] = assay: Growth inhibition of human COLO205 cells at 10 uM after 7 days by celltiter-glo assay; assay type: functional; details: COLO 205, 168 h, read-out: GI
NCI/ADR-RES = assay: Growth inhibition of human NCI/ADR-RES cells after 7 days by celltiter-glo assay; assay type: functional; details: 168 h
[20] = Growth inhibition of human p53 deficient Hep3B cells after 7 days by celltiter-glo assay; assay type: functional, Hep 3B2; details: 168 h
Outline: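 Cells seeded at 500 per well in 384-well plates. Compounds came from 30 mM DMSO stocks, serially diluted and tested in quadruplicate. Incubation was 7 d at 37 °C under 5% CO2. Calcein AM (10 μM) and EthD-1 were added, followed by a fluorescence read. CellTiter-Glo lysis was then done for 10 min at room temperature, with a luminescence read. GI50 came from curve fitting.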

SK-MEL-2 [21] = assay: Growth inhibition of human SK-MEL-2 cells after 7 days by celltiter-glo assay; assay type: functional; details: SK-MEL-2, 168 h
K562 = assay: Growth inhibition of human K562 cells at 10 uM after 7 days by celltiter-glo assay; assay type: functional; details: K562, 168 h, read-out: GI
A549 = assay: Growth inhibition of human A549 cells after 7 days by celltiter-glo assay; assay type: functional; details: A549, 168 h
U-251 [22] = assay: Growth inhibition of human U251 cells at 10 uM after 7 days by celltiter-glo assay; assay type: functional; details: U-251, 168 h, read-out: GI
CAKI-1 = assay: Growth inhibition of human Caki1 cells after 7 days by celltiter-glo assay; assay type: functional; details: CAKI-1, 168 h
M14 = assay: Growth inhibition of human M14 cells at 10 uM after 7 days by celltiter-glo assay; assay type: functional; details: M14, 168 h, read-out: GI
ACHN [23] = assay: Growth inhibition of human ACHN cells at 10 uM after 7 days by celltiter-glo assay; assay type: functional; details: 168 h, read-out: GI
SN12C [24] = assay: Growth inhibition of human SN12C cells at 10 uM after 7 days by celltiter-glo assay; assay type: functional; details: 168 h, read-out: GI

## CON(CCCc1ccc(N(CCCl)CCCl)cc1)C1OC[C@@H](O)[C@@H]1O (stereo not given in full)
ACHN [1]
  GI50: 4.34 µM
SN12C [2]
  GI50: 7.06 µM
MDA-MB-435 [3]
  GI50: 21.1 µM
BT-549
  inhibition of growth at 10 µM: 38.5%
MDA-MB-231
  inhibition of growth at 10 µM: 87.5%
HCC 2998
  inhibition of growth at 10 µM: 73.3%
UO-31 [4]
  GI50: 0.856 µM
SK-MEL-5
  GI50: 17.7 µM
LOX IMVI
  GI50: 8.61 µM
T47D [5]
  inhibition of growth at 10 µM: 48%
HT-29 [6]
  RatioGI50: 12
NCI-H460
  inhibition of growth at 10 µM: 35.8%
U-251 [7]
  GI50: 13.1 µM
UO-31 [8]
  inhibition of growth at 10 µM: 54.4%
NCI-H522 [9]
  inhibition of growth at 10 µM: 52.4%
HL-60(TB)
  GI50: 1.88 µM
NCI-H322M
  GI50: > 100 µM
NCI-H226
  inhibition of growth at 10 µM: 84.2%
MDA-MB-468
  GI50: 7.25 µM
MDA-MB-435 [10]
  inhibition of growth at 10 µM: 83%
786-0
  inhibition of growth at 10 µM: 67.9%
CCRF-CEM [11]
  GI50: 2.36 µM
SK-MEL-2 [12]
  inhibition of growth at 10 µM: 100%
HT-29 [13]
  GI50: 0.41 µM
T47D [14]
  GI50: 6.37 µM
CCRF-CEM [15]
  inhibition of growth at 10 µM: 21.2%
[16]
  inhibition of growth at 10 µM: 15.9%
HCT-116
  inhibition of growth at 10 µM: 69.4%
NCI-H522 [17]
  GI50: 10 µM
COLO 205 [18]
  GI50: 12.7 µM
SF-539
  inhibition of growth at 10 µM: 51.8%
DU-145
  GI50: 1.8 µM
SNB-19
  GI50: 33.4 µM
SF-295
  GI50: 6.47 µM
COLO 205 [19]
  inhibition of growth at 10 µM: 93.3%
NCI/ADR-RES
  GI50: 4.61 µM
[20]
  GI50: 0.67 µM
SK-MEL-2 [21]
  GI50: 20.2 µM
K562
  inhibition of growth at 10 µM: 88.5%
A549
  GI50: 12.2 µM
U-251 [22]
  inhibition of growth at 10 µM: 59.9%
CAKI-1
  GI50: 11.5 µM
M14
  inhibition of growth at 10 µM: 67.2%
ACHN [23]
  inhibition of growth at 10 µM: 14.3%
SN12C [24]
  inhibition of growth at 10 µM: 54.2%
